High-throughput results as filed in PubChem BioAssay.
Sampled rows, rich in hits. Any-hit rate of the full collection: about 2.2%.
VIM-2 inhibitor – blocks Pseudomonas aeruginosa VIM-2 metallo-beta-lactamase; 0.89% of 290,000 active; purified VIM-2, nitrocefin hydrolysis, epi-absorbance fluorescence; inhibition, % at 5.6 µM;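 active means inhibition above the mean of all tested compounds plus 3 SD, cutoff set per screening run, cut at about 7.5% in these data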;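 further: red hydrolysis product quenches plate fluorescence so inhibitors raise well fluorescence; 0% = enzyme with DMSO and 100% = DMSO without enzyme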
eIF4H FP inh – inhibitors of RNA binding by human eIF4H; 0.94% of 290,000 active; inhibition, % at 35 µM; Q15056; eIF4H fluorescence polarization binding assay; AID 2012;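 further: calls also rest on retests at 20 µM and on dose response follow-up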
IMP-1 inhibitor – blocks Pseudomonas aeruginosa IMP-1 metallo-beta-lactamase | purified IMP-1, nitrocefin hydrolysis, epi-absorbance fluorescence | 0.45% of 290,000 active | inhibition, % at 5.6 µM;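 active means inhibition above the mean plus 3 SD of all compounds in the same screening run, cut at about 4.5% in these data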;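 further: 0% = IMP-1 with DMSO and 100% = DMSO wells lacking enzyme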
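Test system: recombinant IMP-1 enzyme, purified / Medium: HEPES buffer pH 7.1 with ZnSO4 and Brij 35 / Doses: single dose, 5.6 µM / Times: 25 °C, 15 min preincubation, 25 min reaction / Detection: Epi-absorbance via hydrolysed-nitrocefin quenching of white-plate fluorescence, 480/530 nm, EDTA stop / Evaluation: percent inhibition from optical density relative to buffer-blank wells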
PABP polyA inh – PABP-poly(A) binding inhibition | 1% of 290,000 active | P11940 | PABP-poly(A) RNA binding, fluorescence polarization | calls only at 35 µM | AID 2014;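 further: calls also rest on retests at 20 µM and on dose response follow-up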
MLLE-PAM2 inh – inhibitors of microRNA-mediated deadenylation, human PABP1 MLLE binding; P11940; GST-MLLE / FITC-PAM2 fluorescence polarization; inhibition, % at 20 µM; 0.36% of 360,000 active; in the data active means inhibition above about 35%, passing the limit was not always enough;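 further: plate controls were DMSO wells with GST-MLLE for no effect and wells lacking GST-MLLE protein for full effect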
* hit, by the source's call; i = inactive; ? = inconclusive; · = no result shown; + = active, no number; ! = a repeat was not active. Unless noted, how the calls were made is not given here.

SMILES	VIM-2 inhibitor	eIF4H FP inh	IMP-1 inhibitor	PABP polyA inh	MLLE-PAM2 inh
Cc1cc(NC(=O)c2ccc3c(c2)OCCO3)no1	-2	5	-3	i	9
COCCN=c1scc(-c2ccco2)n1/N=C/c1ccc(O)c(O)c1O	1	?	2	+	19
COc1ccc(CCNc2nc3ccccc3n3nnnc23)cc1OC	-1	?	-5	+	21
COCCCNC(=S)N(CCCN(C)C)Cc1cc2cc3c(cc2[nH]c1=O)OCCO3	2	13	-4	i	-74
Cc1cccc(-n2[nH]c(C)c(C=Nc3ccc4[nH]c(=O)[nH]c4c3)c2=O)c1	-2	61*	-1	+	17
CS(=O)(=O)C1=NN2C(=N)/C(=C\c3ccc(OC(=O)c4ccco4)cc3)C(=O)N=C2S1	-1	-10	-1	i	-14
Cc1cc(=O)oc2cc(OCc3ccc(C(=O)OCC(=O)NC4CCS(=O)(=O)C4)cc3)ccc12 (stereo unspecified)	3	99*	2	+	1
COc1cc(-c2ccc3c(=O)c4ccccc4n(C)c3c2)cc(OC)c1OC	12*	-5	-1	i	2
O=C(/C=C/c1ccc(Br)o1)Nc1nccs1	-4	57*	-5	+	-1
O=C(Oc1ccccc1)c1c(Cl)cccc1P(=O)(O)O	8.5*	-2	1	i	2
CCc1ccc(NC(=S)/N=C(\N)Nc2nc(C)c3cc(CC)ccc3n2)cc1	-5	0	-3	i	11
COc1cc2c(cc1/C=C/C(=O)O)OC(C)C2 (stereo unspecified)	4	-6	9.2*	i	-5
COc1cccc(-c2cc(C(F)(F)F)nc(N3CCC(C)CC3)n2)c1	-2	-2	4.5*	i	0
CCn1ccnc1CN(C)C(=O)CCc1nnc(CCCc2ccccc2)o1	-2	-8	-1	i	6
O=c1[nH]c2ccccc2nc1/C=C/c1ccccc1	1	44	0	i	-14
CC(=O)c1sc(N2CCOCC2)nc1-c1ccccc1	-4	-6	-4	i	0
COc1ccc(-n2ccnc(SCC(=O)NC3CCCCC3)c2=O)cc1	-8	-9	-4	i	24
COc1ccc(CN2CCc3ccccc3C2)c(OC)c1	-3	-6	-2	i	11
O=C1SC(c2ccccc2)=C/C1=C\N1CCCCC1	2	13	4.8*	i	26
CNC(=O)c1c(NC(=O)c2ccc(S(=O)(=O)N3CCCC3)cc2)sc2c1CCN(C(C)C)C2	1	?	-2	i	·
Cc1nn(-c2ccccc2)c(Cl)c1/C=N/Nc1ccc(S(=O)(=O)Nc2ccccc2C(=O)O)cc1[N+](=O)[O-]	-1	92*	-3	+	-7
CCOC(=O)c1cc2occc2n1Cc1ccc(F)cc1	-3	-2	24*	i	2
Cc1ccc(C)c(S(=O)(=O)Nc2ccccc2C(=O)Nc2ccc(S(=O)(=O)Nc3ncccn3)cc2)c1	-5	0	-4	i	18
O=[N+]([O-])c1ccc(-c2nc(C(Cl)Cl)c3ccccc3n2)cc1	-2	-9	-2	i	-11
NC(=O)c1cccc2c1-c1ccccc1/C2=N/NC(N)=S	1	-12	-2	i	39*
SMILES	VIM-2 inhibitor	eIF4H FP inh	IMP-1 inhibitor	PABP polyA inh	MLLE-PAM2 inh
CC(=C\c1ccco1)/C=C1/SC(=S)N(CC(=O)O)C1=O	-1	87*	-2	+	3
CS/C(=N\S(=O)(=O)c1ccccc1)c1ccccc1	0	-10	-2	i	1
COc1cc2c(cc1OC)C1(CCCC1)CNC2c1cccc([N+](=O)[O-])c1 (stereo unspecified)	-2	-2	-3	i	17
O=C1CCCCC1Sc1nnc(-c2ccc3c(c2)OCO3)o1 (stereo unspecified)	-4	9.7*	-4	+	-38
CCOC(=O)C(=CN=C(N)Nc1nc2ccccc2o1)C(=O)OCC	-2	12	-8	i	9
CSc1nsc(NN)n1	·	·	·	·	42*
CCN(C(=O)CSc1nnc(NC2CCCCC2)s1)C1CCS(=O)(=O)C1 (stereo unspecified)	1	-2	-5	i	5
O=C(N1CCCC1)C12CC3CC(CC(Cl)(C3)C1)C2	-2	9	-3	i	10
COc1ccc(/C=C2\SC(=S)N(c3cccnc3)C2=O)cc1	-1	2	-1	i	18
COC(=O)[C@H]1C[C@H]2[C@@H]3CC[C@H]4C[C@@H](OC)CC[C@]4(C)[C@H]3CC[C@]2(C)[C@@]2(CCCO2)O1	·	·	·	·	11
NC(=S)N=Nc1c(O)[nH]c2cc(F)c(F)cc12	-5	-8	-5	i	40*
COc1ccc2c(c1)CC/C(=C/c1ccco1)C2=O	-4	?	-3	+	-9
COc1cc2[nH]c(=O)n(C3CCCCC3)c(=O)c2cc1OC	-1	-5	-3	i	-3
CCC(CC)C1C(C#N)=C(N)Oc2cc(C)oc(=O)c21 (stereo unspecified)	-4	-7	-1	i	-8
O=C(C1=C(O)C(=O)N(CCc2ccccc2)C1c1cccnc1)c1ccco1 (stereo unspecified)	4	-5	5.9*	i	9
CN1CCN(c2c(F)cc3c(=O)c(C(=O)O)cn4c3c2SCC4)CC1	-1	97*!	-2	+!	8
Cc1ccc(C2CC(=O)N3CN(c4ccc(Br)cc4)CSC3=C2C#N)o1 (stereo unspecified)	0	41*	1	+	-59
COC(=O)[C@H](C)N(Cc1ccc(Cl)c(Cl)c1)S(=O)(=O)CCNC1CCCC1	·	·	·	·	-3
O=C(NCc1ccncc1)c1cccc(S(=O)(=O)NCc2ccccc2)c1	-2	13	-6	+	5
O=S(=O)(Nc1ccc2c3c(cccc13)CC2)c1ccc(F)cc1	0	4	7.8*	i	-17
O=C(C[C@H]1C[C@H](C(=O)N2CCCCC2)[C@@]2(CCc3ccccc3)c3[nH]c4ccc(Cl)cc4c3CCN2C1=O)NCCC1=CCCCC1	·	·	·	·	-1
Cn1c(=O)cc(SCC(=O)N2CCN(c3ccccc3)CC2)c2ccccc21	-1	-6	-2	i	15
CSc1ccc(/C=C/c2cc(=O)c3ccccc3[nH]2)cc1	-2	131*	0	i	7
CCOc1ccc(Br)cc1C1=CC(=O)C[C@H](c2ccc(OC)cc2)C1	·	·	·	·	4
CCCCCc1cc(=O)[nH]c(=S)[nH]1	-3	-3	-4	i	17
